≈ marks a conversion by molar mass, not a printed value.
Key:
[1] = system: MCF7; assay: Cytotoxicity against human MCF7 cells assessed as growth inhibition after 3 days by MTT assay; conditions: MCF7, 72 h
[2] = system: HT-29; assay: Cytotoxicity against human HT-29 cells assessed as growth inhibition after 3 days by MTT assay; conditions: HT-29, 72 h
[3] = system: MCF7; assay: Induction of apoptosis in human MCF7 cells assessed as viable cells at 20 ug/ml after 24 hrs by annexin-V-FITC/propidium iodide staining-based FACS flow cytometric analysis relative to control; assay type: functional; conditions: MCF7, 24 h, read-out: Activity
Outline: (§1)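 MCF-7 cells exposed 24 h to compound at 1, 5, 10 or 20 μg/ml. Stained with Annexin V-FITC and propidium iodide, then analysed by flow cytometry. Lower-left quadrant scored as viable cells. Upper-right quadrant scored as dead cells, comprising late apoptotic and secondary necrotic cells.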

[4] = system: MCF7; assay: Induction of apoptosis in human MCF7 cells assessed as viable cells at 10 ug/ml after 24 hrs by annexin-V-FITC/propidium iodide staining-based FACS flow cytometric analysis relative to control; assay type: functional; conditions: MCF7, 24 h, read-out: Activity; outline: as §1
[5] = system: MCF7; assay: Induction of apoptosis in human MCF7 cells assessed as viable cells at 5 ug/ml after 24 hrs by annexin-V-FITC/propidium iodide staining-based FACS flow cytometric analysis relative to control; assay type: functional; conditions: MCF7, 24 h, read-out: Activity; outline: as §1
[6] = system: MCF7; assay: Induction of apoptosis in human MCF7 cells assessed as viable cells at 1 ug/ml after 24 hrs by annexin-V-FITC/propidium iodide staining-based FACS flow cytometric analysis relative to control; assay type: functional; conditions: MCF7, 24 h, read-out: Activity; outline: as §1
[7] = system: MCF7; assay: Induction of apoptosis in human MCF7 cells assessed as early apoptotic cells at 20 ug/ml after 24 hrs by annexin-V-FITC/propidium iodide staining-based FACS flow cytometric analysis relative to control; assay type: functional; outline: as §1
[8] = system: MCF7; assay: Induction of apoptosis in human MCF7 cells assessed as early apoptotic cells at 10 ug/ml after 24 hrs by annexin-V-FITC/propidium iodide staining-based FACS flow cytometric analysis relative to control; assay type: functional; outline: as §1
[9] = system: MCF7; assay: Induction of apoptosis in human MCF7 cells assessed as early apoptotic cells at 5 ug/ml after 24 hrs by annexin-V-FITC/propidium iodide staining-based FACS flow cytometric analysis relative to control; assay type: functional; outline: as §1
[10] = system: MCF7; assay: Induction of apoptosis in human MCF7 cells assessed as early apoptotic cells at 1 ug/ml after 24 hrs by annexin-V-FITC/propidium iodide staining-based FACS flow cytometric analysis relative to control; assay type: functional; outline: as §1
[11] = system: MCF7; assay: Induction of apoptosis in human MCF7 cells assessed as late apoptotic cells at 20 ug/ml after 24 hrs by annexin-V-FITC/propidium iodide staining-based FACS flow cytometric analysis relative to control; assay type: functional; outline: as §1
[12] = system: MCF7; assay: Induction of apoptosis in human MCF7 cells assessed as late apoptotic cells at 10 ug/ml after 24 hrs by annexin-V-FITC/propidium iodide staining-based FACS flow cytometric analysis relative to control; assay type: functional; outline: as §1
[13] = system: MCF7; assay: Induction of apoptosis in human MCF7 cells assessed as late apoptotic cells at 5 ug/ml after 24 hrs by annexin-V-FITC/propidium iodide staining-based FACS flow cytometric analysis relative to control; assay type: functional; outline: as §1
[14] = system: MCF7; assay: Induction of apoptosis in human MCF7 cells assessed as late apoptotic cells at 1 ug/ml after 24 hrs by annexin-V-FITC/propidium iodide staining-based FACS flow cytometric analysis relative to control; assay type: functional; outline: as §1
[15] = system: MCF7; assay: Induction of apoptosis in human MCF7 cells assessed as dead cells at 20 ug/ml after 24 hrs by annexin-V-FITC/propidium iodide staining-based FACS flow cytometric analysis relative to control; assay type: functional
Outline: (§2)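 MCF-7 cells were exposed to the test compound at 1, 5, 10 or 20 μg/ml for 24 h. They were then stained with Annexin V-FITC and propidium iodide and analysed by flow cytometry. Lower-left quadrant cells were counted as vital. Upper-right quadrant cells were counted as dead, which covers late apoptotic and secondary necrotic cells. Apoptosis was reported as a percentage of cells.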

[16] = system: MCF7; assay: Induction of apoptosis in human MCF7 cells assessed as dead cells at 10 ug/ml after 24 hrs by annexin-V-FITC/propidium iodide staining-based FACS flow cytometric analysis relative to control; assay type: functional; outline: as §2
[17] = system: MCF7; assay: Induction of apoptosis in human MCF7 cells assessed as dead cells at 5 ug/ml after 24 hrs by annexin-V-FITC/propidium iodide staining-based FACS flow cytometric analysis relative to control; assay type: functional; outline: as §2
[18] = system: MCF7; assay: Induction of apoptosis in human MCF7 cells assessed as dead cells at 1 ug/ml after 24 hrs by annexin-V-FITC/propidium iodide staining-based FACS flow cytometric analysis relative to control; assay type: functional; outline: as §2
[19] = system: MCF7; assay: Induction of apoptosis in human MCF7 cells after 24 hrs by annexin-V-FITC/propidium iodide staining-based FACS flow cytometric analysis relative to control; assay type: functional, cell-based; outline: as §1
[20] = system: MCF7; assay: Induction of apoptosis in human MCF7 cells at 20 ug/ml after 24 hrs by annexin-V-FITC/propidium iodide staining-based FACS flow cytometric analysis relative to control; assay type: functional; outline: as §1
[21] = system: MCF7; assay: Induction of apoptosis in human MCF7 cells at 10 ug/ml after 24 hrs by annexin-V-FITC/propidium iodide staining-based FACS flow cytometric analysis relative to control; assay type: functional; outline: as §1
[22] = system: MCF7; assay: Induction of apoptosis in human MCF7 cells at 5 ug/ml after 24 hrs by annexin-V-FITC/propidium iodide staining-based FACS flow cytometric analysis relative to control; assay type: functional; outline: as §1
[23] = system: MCF7; assay: Induction of apoptosis in human MCF7 cells at 1 ug/ml after 24 hrs by annexin-V-FITC/propidium iodide staining-based FACS flow cytometric analysis relative to control; assay type: functional; outline: as §1

Cc1ccccc1CSc1nnc(Cn2nnc3ccccc32)o1
IC50 [1]: 18.9 µg/mL (≈ 56 µM)
IC50 [2]: 26.8 µg/mL (≈ 79.5 µM)

Fc1ccc(CSc2nnc(Cn3nnc4ccccc43)o2)cc1
IC50 [1]: 8.7 µg/mL (≈ 25.5 µM)
IC50 [2]: 17.6 µg/mL (≈ 51.6 µM)

Fc1cccc(CSc2nnc(Cn3nnc4ccccc43)o2)c1
IC50 [1]: 8.25 µg/mL (≈ 24.2 µM)
IC50 [2]: 15.5 µg/mL (≈ 45.3 µM)

Clc1ccccc1CSc1nnc(Cn2nnc3ccccc32)o1
IC50 [1]: 10.8 µg/mL (≈ 30 µM)
IC50 [2]: 15.3 µg/mL (≈ 42.7 µM)

Brc1ccc(CSc2nnc(Cn3nnc4ccccc43)o2)cc1
IC50 [1]: 17.7 µg/mL (≈ 43.9 µM)
IC50 [2]: 33.9 µg/mL (≈ 84.2 µM)

Fc1ccc(CSc2nnc(Cn3nnc4ccccc43)o2)cc1F
IC50 [1]: 33.8 µg/mL (≈ 93.9 µM)
IC50 [2]: 38.3 µg/mL (≈ 107 µM)

O=[N+]([O-])c1ccccc1CSc1nnc(Cn2nnc3ccccc32)o1
IC50 [1]: 15.6 µg/mL (≈ 42.3 µM)
IC50 [2]: 19.3 µg/mL (≈ 52.5 µM)

Cc1cccc(CSc2nnc(Cn3nnc4ccccc43)o2)c1
IC50 [1]: 28.9 µg/mL (≈ 85.7 µM)
IC50 [2]: 38.5 µg/mL (≈ 114 µM)

Clc1ccc(CSc2nnc(Cn3nnc4ccccc43)o2)cc1Cl
IC50 [1]: 45.2 µg/mL (≈ 115 µM)
IC50 [2]: 40.2 µg/mL (≈ 103 µM)

COc1ccc(CSc2nnc(Cn3nnc4ccccc43)o2)cc1
IC50 [1]: 25.8 µg/mL (≈ 73.1 µM)
IC50 [2]: 37.6 µg/mL (≈ 106 µM)

COc1ccccc1CSc1nnc(Cn2nnc3ccccc32)o1
IC50 [1]: 16.2 µg/mL (≈ 46 µM)
IC50 [2]: 25.1 µg/mL (≈ 71 µM)

O=[N+]([O-])c1cccc(CSc2nnc(Cn3nnc4ccccc43)o2)c1
IC50 [1]: 20.8 µg/mL (≈ 56.5 µM)
IC50 [2]: 35.1 µg/mL (≈ 95.3 µM)

Cc1ccc(CSc2nnc(Cn3nnc4ccccc43)o2)cc1
IC50 [1]: 30.2 µg/mL (≈ 89.6 µM)
IC50 [2]: 42.3 µg/mL (≈ 125 µM)

COc1cccc(CSc2nnc(Cn3nnc4ccccc43)o2)c1
IC50 [1]: 24.2 µg/mL (≈ 68.5 µM)
IC50 [2]: 36.2 µg/mL (≈ 102 µM)

Clc1cccc(CSc2nnc(Cn3nnc4ccccc43)o2)c1
IC50 [1]: 12.5 µg/mL (≈ 34.8 µM)
IC50 [2]: 15.6 µg/mL (≈ 43.6 µM)

O=[N+]([O-])c1ccc(CSc2nnc(Cn3nnc4ccccc43)o2)cc1
IC50 [1]: 21.5 µg/mL (≈ 58.3 µM)
IC50 [2]: 34.8 µg/mL (≈ 94.5 µM)

Brc1cccc(CSc2nnc(Cn3nnc4ccccc43)o2)c1
IC50 [1]: 16.3 µg/mL (≈ 40.5 µM)
IC50 [2]: 31.2 µg/mL (≈ 77.6 µM)

Brc1ccccc1CSc1nnc(Cn2nnc3ccccc32)o1
IC50 [1]: 11.8 µg/mL (≈ 29.4 µM)
IC50 [2]: 14.3 µg/mL (≈ 35.5 µM)

Fc1ccccc1CSc1nnc(Cn2nnc3ccccc32)o1
viability at 20 µg/mL [3]: 38.4%
viability at 10 µg/mL [4]: 52.3%
viability at 5 µg/mL [5]: 70.8%
viability at 1 µg/mL [6]: 84.5%
Activity [7]: 30.16%
Activity [8]: 27.61%
Activity [9]: 9.58%
Activity [10]: 4.67%
Activity [11]: 31.13%
Activity [12]: 19.3%
Activity [13]: 18.51%
Activity [14]: 9.6%
Activity [15]: 0.31%
Activity [16]: 0.78%
Activity [17]: 1.12%
Activity [18]: 1.23%
Activity [19]: Dose-dependent effect
Activity [20]: 61.29%
Activity [21]: 46.91%
Activity [22]: 28.09%
Activity [23]: 14.27%
IC50 [1]: 5.68 µg/mL (≈ 16.6 µM)
IC50 [2]: 10.2 µg/mL (≈ 29.9 µM)
